# High-throughput results (PubChem BioAssay)
# DNMT1 block: human DNMT1 methyltransferase inhibitors, primary screen, biochemical, molecular beacon, fluorescence, HinP1I cleavage, uHTS | AID 588458, 2011 | DNA (cytosine-5)-methyltransferase 1 (Homo sapiens), P26358 | 360,000 tested, 0.83% active | inhibition (reported as % activation of signal), % at 10 µM; in the data active means inhibition above about 50%
# UHRF1 binding: UHRF1 methylated DNA binding inhibitors, primary screen, counter-screen for MBD2 inhibitor project, biochemical, TR-FRET, human UHRF1, single concentration. E3 ubiquitin-protein ligase UHRF1 (Homo sapiens), Q96T88. UHRF1 binding to methylated oligo. inhibition, % at 4.4 µM. 370,000 tested, 0.75% active. AID 687016, 2013; in the data active means inhibition above about 21%;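 further: UHRF1 SRA domain binding a hemimethylated CpG hairpin DNA probe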
# MBD2 inh: inhibitors of MBD2 binding to methylated DNA, primary screen, biochemical, TR-FRET, DNA-binding domain, human. inhibition, % at 4.4 µM. MBD2 binding to methylated oligonucleotide. 370,000 tested, 0.31% active. AID 686964, 2013. Methyl-CpG-binding domain protein 2 (Homo sapiens), Q9UBB5; in the data active means inhibition above about 13%
# Target sequence (Q9UBB5 whole entry, looked up, the tested form may be a part): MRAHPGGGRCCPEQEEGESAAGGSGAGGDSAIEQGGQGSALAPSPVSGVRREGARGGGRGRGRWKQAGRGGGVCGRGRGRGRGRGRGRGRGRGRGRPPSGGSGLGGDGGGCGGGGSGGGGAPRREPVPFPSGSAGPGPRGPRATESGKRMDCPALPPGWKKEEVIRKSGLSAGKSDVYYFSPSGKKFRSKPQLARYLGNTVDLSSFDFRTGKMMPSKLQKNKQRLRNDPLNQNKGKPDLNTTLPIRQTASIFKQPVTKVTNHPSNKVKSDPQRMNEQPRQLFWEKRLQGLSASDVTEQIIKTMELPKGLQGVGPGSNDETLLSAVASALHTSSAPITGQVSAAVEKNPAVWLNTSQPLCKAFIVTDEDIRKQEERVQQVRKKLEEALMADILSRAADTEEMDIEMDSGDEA
# NS3 helicase inh: inhibitors of HCV NS3 helicase, primary screen, biochemical, Cy5 molecular beacon fluorescence; Hepatitis C virus NS3 helicase; NS3 helicase DNA unwinding; inhibition, % at 10.9 µM; 290,000 tested, 0.56% active; AID 1800, 2009;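 active means inhibition above the mean of all tested compounds plus 3 SD, set per campaign, cut at about 35% in these data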
#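 test system = hepatitis C virus NS3 helicase domain fragment enzyme | reagent = annealed dual-labelled DNA beacon duplex, ATP-started | times = 1 h at 25 °C | detection = Cy5 fluorescence, 0 and 60 min reads | read-out basis = percent inhibition from t60/t0 fluorescence ratio | control set = DMSO and thioflavine S | replication = one well per compound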
# SUMO1 PPI mod: modulators of SUMO1 protein-protein interactions, primary screen, biochemical, uHTS | inhibition, % at 20 µM | SUMO1 binding to a labelled peptide, TR-FRET, 1 h | 360,000 tested, 0.33% active | Small ubiquitin-related modifier 1 (Homo sapiens), P63165; in the data active means inhibition above about 37%
# Target sequence (P63165 whole entry, looked up): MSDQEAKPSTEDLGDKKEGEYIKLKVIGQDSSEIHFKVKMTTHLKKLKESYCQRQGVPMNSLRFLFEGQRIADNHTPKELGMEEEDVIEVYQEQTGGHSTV
# Pemphigus Ab inh: inhibitors of pemphigus antibody binding to DSG3, primary screen, biochemical, bead-based, flow cytometry, scFv-GFP; 310,000 tested, 0.48% active; AID 588358, 2011; binding (percent of control), % at 10 µM; DSG3-coupled beads, scFv-anti-DSG3-GFP binding; active compounds read low;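 active means binding more than 3 SD below its plate's average and above zero; inconclusive means below that plate limit but binding exactly zero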;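 further: hits lower antibody fragment binding to DSG3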
# Numbers stand for hits; 0 = inactive; ? = inconclusive; - = no result shown; ! = not active in a repeat. Shown are actives, neighbours in structure and some others; about 2.5% of the full set was active somewhere.
SMILES,DNMT1 block,UHRF1 binding,MBD2 inh,NS3 helicase inh,SUMO1 PPI mod,Pemphigus Ab inh
CCOC(=O)N1CCC(N(CCN(C)C)C(=S)Nc2ccc(OCC)cc2)CC1,-,0,0,0,-,-
COc1ccccc1-c1c(C)nn2c(N3CCCCCC3)cc(C)nc12,0,0,0,0,0,0
CC(O)CNCc1cccc2ccccc12 (stereo not given),0,0,0,0,0,0
Cc1cccc2cc(COC(=O)C3CCCCC3)c(=O)[nH]c12,0,0,0,0,0,-4.6
COc1ccc(C)cc1NC(=O)C(Sc1nncn1C)c1ccccc1 (stereo not given),0,24.2,0,0,0,0
O=C(c1nc(SCc2ccc([N+](=O)[O-])cc2)n2ccccc12)C(F)(F)F,0,23.6,0,0,0,0
C#CCn1c(=O)cc(C)c2ccccc21,0,0,0,0,0,0
COc1ccc(CCNC(=O)CN(c2cccc([N+](=O)[O-])c2)S(C)(=O)=O)cc1,0,38,0,0,0,0
Cn1c(=O)c(NC(=O)c2ccccc2)c2n(c1=S)CCCCC2,0,0,0,0,0,0
O=C1c2ccccc2C(=O)N1C1(C(=O)NC2(C(=O)O)CCCC2)CCCC1,0,0,0,-,0,0
COc1ccc(Cl)cc1Nc1nc(-c2sc(NC(=O)C(C)(C)C)nc2C)cs1,0,0,0,0,87,0
O=C(Nc1ccc(N2CCCC2)cc1)c1cc(Cl)ccc1Cl,53,0,0,0,90,71
Cc1nc(-c2cc(-c3nc(-c4ccc(C(C)(C)C)cc4)no3)no2)cs1,0,0,0,0,0,0
COc1ccc(C2C(C#N)=C(N)N(c3ccccc3)C3=C2C(=O)CCC3)cc1Cn1cc([N+](=O)[O-])cn1 (stereo not given),0,0,0,0,0,0
COc1cc(C(O)C(=O)O)ccc1O (stereo not given),0,43.2,0,-,0,0
C[n+]1c(/C=C/c2ccc(O)cc2)ccc2ccccc21,0,0,0,0,0,0
COc1ccc(NC(=O)CN(C)C(=O)c2cccc(Oc3ccccc3)c2)cc1,0,0,0,-,0,0
Cc1ccc(S(=O)(=O)NCc2ccccc2)cc1C(=O)N(C)CC(=O)Nc1ccccc1Br,0,22,0,-,0,0
CCOc1ccc(N2CC(C(=O)NCCN3C(=O)S/C(=C\c4ccc(OC)cc4)C3=O)CC2=O)cc1 (stereo not given),0,0,0,0,0,0
O=C(CCc1ccccc1)N1CCCC(Nc2ccc(F)cc2)C1 (stereo not given),0,23.4,0,0,0,0
Cc1ccc(C(C(=O)NC2CCCCC2)N(Cc2ccco2)C(=O)Cn2cnc3ccccc32)cc1 (stereo not given),0,0,0,0,0,0
O=C1CSC2=NCN(c3ccc4c(c3)OCO4)CN12,0,0,0,0,0,0
CC(=O)Nc1ccc(NC(=O)c2nc(-c3ccccc3)oc2C)cc1,0,0,0,0,0,0
CO/N=C(/COc1ccc(F)cc1)c1ccc(OC)cc1,0,0,0,0,0,72
CC(C)NC(=O)c1onc(CSc2ccc(F)c(F)c2)c1C(=O)NC(C)C,0,0,0,-,0,0
SMILES,DNMT1 block,UHRF1 binding,MBD2 inh,NS3 helicase inh,SUMO1 PPI mod,Pemphigus Ab inh
CC(=O)c1cccc(N2C(=O)Nc3ccccc3N2O)c1,0,0,0,0,0,0
Oc1ccc2ccccc2c1C=NC12CN3CCN(CN(C3)C1)C2,0,0,0,0,54,0
C[C@@H]1C=C(C(=O)NCc2ccccc2)O[C@H](OCc2ccc(CO)cc2)C1,0,22,0,0,0,0
CN(c1ccccc1)S(=O)(=O)c1cccc(NC(=O)C2=NNC(=O)CC2)c1,0,0,0,-,0,5.4
Cc1ccc2nc3c(cc2c1)c(NS(=O)(=O)c1ccccc1)nn3CC(C)C,0,0,0,0,0,83
Nc1c(C(=O)NCc2ccccc2)c2nc3ccccc3nc2n1CCCN1CCOCC1,0,0,0,0,43.4,0
Cc1nn(-c2nccs2)c2c1C(=O)CC(C)(C)C2Br (stereo not given),0,0,0,-,0,0
COCCNC(=O)C1CCC(=O)N(c2ccc(OC)cc2)C1c1ccc(OC)c(OC)c1 (stereo not given),0,23,0,0,0,-
CC1=NOC(=O)/C1=C\c1ccc(-c2ccc(Br)cc2)o1,61.3,0,0,0,0,0
COc1ccccc1CNC(=O)CCS(=O)(=O)c1cccc2nonc12,0,0,0,0,0,-
CC(NC(=O)c1ccc(F)cc1)C1CC2CCC1C2 (stereo not given),0,87.7,0,0,0,0
N#Cc1c(NC(=O)CSc2nnc(-c3ccccc3)o2)sc2c1CCCC2,0,-,-,0,0,0
CCOC(=O)c1[nH]c2c(c1-c1ccccc1)C(=O)CC(c1ccc(OCC)cc1)C2 (stereo not given),0,0,0,0,0,-0.8
CN1C(=O)S/C(=C/c2cccn2-c2cccc(C(=O)O)c2)C1=O,0,0,0,0,0,0
O=C(CSc1nnc(Cc2cccs2)n1C1CC1)NC1CCS(=O)(=O)C1 (stereo not given),0,0,0,-,0,-
CC(C)Oc1ccc(C(=O)Nc2ccc(N3CCCC3)cc2)cc1,53,-,-,0,0,0
Cc1oc(-c2ccc(Cl)cc2)nc1CS(=O)CC(=O)NCc1ccccc1 (stereo not given),0,0,0,0,0,67
CC(=O)c1cccc(NC(=O)c2cc(C)no2)c1,0,64,0,0,0,0
Nc1ccn(Cc2ccc(F)cc2)n1,0,0,0,0,75.6,-
Cn1c(=O)n(Cc2ccc(Br)cc2)c2ccccc21,0,23,0,0,0,0
